Source: ChEMBL document CHEMBL1146446, “Cytotoxic and antiplatelet aggregation principles from Aglaia elliptifolia” (J Nat Prod, 1997)
≈ marks a conversion by molar mass, not a printed value.

How the values were obtained:
[1] = test system: TE-671; assay: Cytotoxicity against human TE671 cells; format: functional, cell-based
[2] = Antiplatelet aggregation activity against collagen-induced rabbit platelet assessed as platelet aggregation at 100 ug/mL relative to control; format: functional, Oryctolagus cuniculus
Procedure, shortened: (§1)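 Blood from rabbit marginal ear vein was mixed with EDTA to a final 6 mM. It was spun at 90g for 10 min at room temperature to give platelet-rich plasma, then at 500g for 10 min. Platelets were preincubated with sample or 0.5% DMSO for 1 min at 37 °C, then triggered with ADP, arachidonic acid, collagen (10 µg/mL) or PAF (2 ng/mL). Mean ± S.D.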

[3] = Antiplatelet aggregation activity against ADP-induced rabbit platelet assessed as platelet aggregation at 100 ug/mL relative to control; format: functional, Oryctolagus cuniculus; procedure, shortened: as §1
[4] = test system: RPMI-7951; assay: Cytotoxicity against human RPMI7951 cells; format: functional, cell-based
[5] = Antiplatelet aggregation activity against arachidonic acid-induced rabbit platelet assessed as platelet aggregation at 100 ug/mL relative to control; format: functional, Oryctolagus cuniculus; procedure, shortened: as §1
[6] = Antiplatelet aggregation activity against platelet activating factor-induced rabbit platelet assessed as platelet aggregation at 100 ug/mL relative to control; format: functional, Oryctolagus cuniculus; procedure, shortened: as §1
[7] = test system: P388; assay: Cytotoxicity against mouse P388 cells; format: functional, cell-based
[8] = test system: KB; assay: Cytotoxicity against human KB cells; format: functional, cell-based
[9] = test system: A549; assay: Cytotoxicity against human A549 cells; format: functional, cell-based
[10] = test system: HCT-8; assay: Cytotoxicity against human HCT8 cells; format: functional, cell-based
[11] = test system: P388; assay: In vivo cytotoxic activity against mouse P388 cells at 1 mg/kg relative to control; format: functional

## COC(=O)[C@H]1[C@@H](O)[C@@]2(O)c3c(OC)cc(OC)cc3O[C@@]2(c2ccc(OC)cc2)[C@@H]1c1ccccc1 [AGLAFOLIN]
[1]
  IC50: 1 ng/mL (≈ 0.00203 µM)
[2]
  Activity: 88.6%
[3]
  Activity: 85.2%
[4]
  IC50: 1 ng/mL (≈ 0.00203 µM)
[5]
  Activity: 0%
[6]
  Activity: 0%
[7]
  IC50: 2 ng/mL (≈ 0.00406 µM)
[8]
  IC50: 1 ng/mL (≈ 0.00203 µM)
[9]
  IC50: 1 ng/mL (≈ 0.00203 µM)
[10]
  IC50: 5 ng/mL (≈ 0.0102 µM)

## COc1cc2ccc(=O)oc2cc1O [SCOPOLETIN]
[2]
  Activity: 79.2%
[3]
  Activity: 65.3%
[5]
  Activity: 79.2%
[6]
  Activity: 90.5%
[8]
  IC50: 4000 ng/mL (≈ 20.8 µM)

## COc1ccc([C@@]23Oc4cc(OC)cc(OC)c4[C@]2(O)[C@H](O)[C@H](C(=O)N(C)C)[C@H]3c2ccccc2)cc1 [ROCAGLAMIDE]
[1]
  IC50: 6 ng/mL (≈ 0.0119 µM)
[2]
  Activity: 83.8%
[3]
  Activity: 77.6%
[4]
  IC50: 2 ng/mL (≈ 0.00396 µM)
[5]
  Activity: 90.5%
[6]
  Activity: 85.5%
[11]
  T/C: 156%
[7]
  IC50: 5 ng/mL (≈ 0.00989 µM)
[8]
  IC50: 6 ng/mL (≈ 0.0119 µM)
[9]
  IC50: 6 ng/mL (≈ 0.0119 µM)
[10]
  IC50: 7 ng/mL (≈ 0.0138 µM)

## COc1cc([C@@H]2c3cc4c(cc3[C@@H](O[C@@H]3O[C@@H]5CO[C@@H](C)O[C@H]5[C@H](O)[C@H]3O)[C@H]3COC(=O)[C@H]23)OCO4)cc(OC)c1O [ETOPOSIDE]
[7]
  IC50: 2620 ng/mL (≈ 4.45 µM)
[8]
  IC50: 120 ng/mL (≈ 0.204 µM)

## CC[C@]1(O)C[C@@H]2CN(CCc3c([nH]c4ccccc34)[C@@](C(=O)OC)(c3cc4c(cc3OC)N(C)[C@H]3[C@@](O)(C(=O)OC)[C@H](OC(C)=O)[C@]5(CC)C=CCN6CC[C@]43[C@@H]65)C2)C1.O=S(=O)(O)O [VINBLASTINE SULFATE]
[9]
  IC50: 2 ng/mL
[10]
  IC50: 5 ng/mL

## COc1cccc2c1C(=O)c1c(O)c3c(c(O)c1C2=O)C[C@@](O)(C(=O)CO)C[C@@H]3O[C@H]1C[C@H](N)[C@H](O)[C@H](C)O1.Cl [DOXORUBICIN HYDROCHLORIDE]
[9]
  IC50: 150 ng/mL
[10]
  IC50: 300 ng/mL
